Test results reported in the RNAGym collection of RNA variant scans (doi:10.1126/science.aae0568).
Fewer inactive variants are shown than the library holds.

B1: tRNA (parent)
chain: GUUCCGUUGGCGUAAUGGUAACGCGUCUCCCUCCUAAGGAGAAGACUGCGGGUUCGAGUCCCGUACGGAACG

Variants of: B1
Assay: yeast fitness relative to wild type (ratio to wild type); higher = fitter; tRNA-Arg(CCU), competitive growth, 37 C, YPD
Outline: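 Genotype frequency changes were the basis for Darwinian fitness relative to wild type. The frequencies came from 100-nucleotide paired-end sequencing of gene amplicons from the start population and each end population of pooled yeast strains with tRNA-Arg(CCU) gene variants at the native locus. Competition ran in YPD at 37°C for 24 hours in six replicates, genotypes needed ≥ 100 starting reads, and estimates < 0.5 were set to 0.5.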
GAUCCGUUGGUGUAAUGGUAACGCGUCUCCCUCCUAAGGAGAAGACUGCGGGUUCGAGUCCCGUACGGUACG [U2A C11U A69U] showed a yeast fitness of 0.648.
For GAUCCGUUGGUGUAAUAGUAACGCGUCUCCCUCCUAAGGAGAAGACUGCGGGUUCGAGUCCCGGACGGAACG [U2A C11U G17A U64G], the yeast fitness was at most 0.5.
Variant GAUCCGUUGGUGUAAUGGUAACACGUCUGCCUCCUAAGGAGAAGACUGCGGGUUCGAGUCCCGUACGGAACG [U2A C11U G23A C29G] has a yeast fitness of 0.527.
Variant GAUCCGUUGGUGUAAUGGGAACGCGUCUCCCUCCUAAGGAGUAGACUACGGGUUCGAGUCCCGUACGGAACG [U2A C11U U19G A42U G48A] has a yeast fitness of at most 0.5.
GAUCCGUUGGCGUAAUGGUAAGGCGUCUCCCUCCUAAGGAGAAGACUGCGGGUUCGAGUCCUCUACGGAACG [U2A C22G C62U G63C] showed a yeast fitness of at most 0.5.
With GAUCCGUUGGCGUAAUGGUAACGGGUCUCCCUCCUACGGAGAAGACUGCGGGUUCGAGUCCCGUAUGGAACG [U2A C24G A37C C66U] the yeast fitness was at most 0.5.
Variant GAUCCGUUGGCGUAAUGGUAACGGGUCUCCCUCCUACGGAGAAGACUGCGGGUUCCAGUCCCGUACGGAACG [U2A C24G A37C G56C] has a yeast fitness of at most 0.5.
For GAUCCGUUGGCGUAAUGGUAACGGGUCUCCCUCCUAAGGAGAUGAUUGCGGGUUCGAGUCCCGUACGGAACG [U2A C24G A43U C46U], the yeast fitness was 0.542.
In the case of GAUCCGUUGGCGUAAUGGUAACGGGUCUCCUUGCUAAGGAGCUGACUGCGGGUUCGAGUCCCGUUCGGAACG [U2A C24G C31U C33G A42C A43U A65U], the yeast fitness is reported as at most 0.5.
GAUCCGUUGGCGUAAUGGUAACGUGUCUCCCUCCUAAGGAGAAGACUGCGGGUUCGAGUCCCGUACGGAACG [U2A C24U] gave a yeast fitness of 0.95.
Variant GAUCCGUUGGCGUAAUGGUAACGUGUCUCCCUCCUAAGGAGAAGUCUGCGGGUUCGAGUCCCGUACAGAACG [U2A C24U A45U G67A] has a yeast fitness of at most 0.5.
Work on GAUCCGUUGGCGUAAUGGUAACGUGUCUCCCUCCUAAGGAGAAGACUGCGGGUUCGAGUCCCGUACGGACCG [U2A C24U A70C] yielded a yeast fitness of 0.894.
Work on GAUCCGUUGGCGUAAUGGUAACGUGUCUUCCUUGUAAGGAGUAGACUGCGGGUUCGAAUCCCGUACGGAACG [U2A C24U C29U C33U C34G A42U G58A] yielded a yeast fitness of 0.56.
GAUCCGUUGGCGUAAUGGUAACGUGUCUCCCUCCUAAGGAGAAGACCGCGGGUUCGAGUUCCGUACGGAACG [U2A C24U U47C C60U] gave a yeast fitness of at most 0.5.
For GAUCCGUUGGCGUAAUGGUAACGCGUAUCCCUCUUAAGGAGAAGACUGCGGGUUCGAGUCCCGUACGGAACG [U2A C27A C34U], the yeast fitness was at most 0.5.
In the case of GAUCCGUUGGCGUAAUGGUAACGCGUGUCCCUCCUAAGGAGAAGACUGCGGGUUCGAGUCCCGUACGGAACG [U2A C27G], the yeast fitness is reported as 0.764.
For GAUCCGUUGGCGUAAUGGUAACGCGUUUCCCUCCUCAGGAGAAGACUGCGGGUUCGAGUCCCGUACGGAACG [U2A C27U A36C], the yeast fitness was at most 0.5.
With GAUCCGUUGGCGUAAUGGUAACGCGUUUCCCUCCUGAGGAGAAGACUGCGGGUUCGAGUCCCGUACGGAACG [U2A C27U A36G] the yeast fitness was 0.578.
GAUCCGUUGGCGUAAUGGUAACGCGUUUCCCUCCUAAGGAGAAGACUGCGGGUUCGAGUCCCGUACAGAACG [U2A C27U G67A] showed a yeast fitness of 0.531.
For GAUCCGUUGGCGUAAUGGUAACGCGUCUACCUCCUAAGGAGAAGACUGCGGGUUCGAGUCCCGUACGGAACG [U2A C29A], the yeast fitness was 0.625.
GAUCCGUUGGCGUAAUGGUAACGCGUCUACCUCCUAAGGAGGAGACUGUGGGUACGAGUGCCGUACGAAACG [U2A C29A A42G C49U U54A C60G G68A] showed a yeast fitness of at most 0.5.
GAUCCGUUGGCGUAAUGGUAACGCGUCUGCCUCAUAAGGAGAAGACUGCGGGUUCGAGUGCCGUACGGAACG [U2A C29G C34A C60G] showed a yeast fitness of at most 0.5.
Variant GAUCCGUUGGCGUAAUGGUAACGCGUCUCACUCCUAAGGAGAAGACUGCGGGUUCGAGUCCCGUACGGAACG [U2A C30A] has a yeast fitness of 0.819.
Variant GAUCCGUUGGCGUAAUGGUAACGCGUCUCUCUCCUAAGGAGGAGACUGCGGGUUCGAGUGCGGUGUGGAACG [U2A C30U A42G C60G C62G A65G C66U] has a yeast fitness of at most 0.5.
GAUCCGUUGGCGUAAUGGUAACGCGUCUCCAUCCUAAGGAGAAGACUGCGGGUUCGAGUCCCGUACGGAACG [U2A C31A] showed a yeast fitness of 0.815.
Work on GAUCCGUUGGCGUAAUGGUAACGCGUCUCCAUCCUAAGGUGAAGACUGCGGGGUCCAGUCCGGUACGGAACG [U2A C31A A40U U53G G56C C62G] yielded a yeast fitness of at most 0.5.
GAUCCGUUGGCGUAAUGGUAACGCGUCUCCGUCCUAAGGAGAAGACUGCGGGUUCGAGUCCCGUACGGAACG [U2A C31G] gave a yeast fitness of 0.864.
GAUCCGUUGGCGUAAUGGUAACGCGUCUCCGUCCUAAGGAGAAGACUGCGGGUUCGAGUCCCGUGCGGAACG [U2A C31G A65G] gave a yeast fitness of 0.642.
With GAUCCGUUGGCGUAAUGGUAACGCGUCUCCGUCCUAAGCAGGAGACUGUGGGUUCGAGUGCCGUACGGAACG [U2A C31G G39C A42G C49U C60G] the yeast fitness was at most 0.5.
Variant GAUCCGUUGGCGUAAUGGUAACGCGUCUCCUUCCUAAGGAGAAGACUGCGGGUUCGAGUCCCGUACGGAACG [U2A C31U] has a yeast fitness of 0.921.
Work on GAUCCGUUGGCGUAAUGGUAACGCGUCUCCUUCCUAUGGAGAAGACUGCGGGUUCGAGUCCCGUACGGAACG [U2A C31U A37U] yielded a yeast fitness of at most 0.5.
Variant GAUCCGUUGGCGUAAUGGUAACGCGUCUCCCUAUUAAGGAGAAGACUGCGGGUUCAAGUCCCGUACGGAACG [U2A C33A C34U G56A] has a yeast fitness of 0.542.
Variant GAUCCGUUGGCGUAAUGGUAACGCGUCUCCCUGCUAAGGAGCAGACUGCGGGUUCGAGUCCCAUACGGAACG [U2A C33G A42C G63A] has a yeast fitness of at most 0.5.
With GAUCCGUUGGCGUAAUGGUAACGCGUCUCCCUUUUAAAGAGAAGACUGCGAGUUAGAGUCCCGUUCGGAACG [U2A C33U C34U G38A G51A C55A A65U] the yeast fitness was at most 0.5.
Variant GAUCCGUUGGCGUAAUGGUAACGCGUCUCCCUCGUGAGGAGAUGACUGCGGGUUCGAGUCCCGUACGGAACG [U2A C34G A36G A43U] has a yeast fitness of at most 0.5.
Variant GAUCCGUUGGCGUAAUGGUAACGCGUCUCCCUCUUAAGGAGAAGACUACGGGUUCGAGUUCCGUACGGAACG [U2A C34U G48A C60U] has a yeast fitness of 0.602.
In the case of GAUCCGUUGGCGUAAUGGUAACGCGUCUCCCUCCUAAGGAGAAGAAUGCGGGUUCGAGUCCCGUACGGAACG [U2A C46A], the yeast fitness is reported as 1.03.
With GAUCCGUUGGCGUAAUGGUAACGCGUCUCCCUCCUAAGGAGAAGAAUGCGGGUUCGAAUCCCGUACGGAACG [U2A C46A G58A] the yeast fitness was 0.622.
